Screens as filed in PubChem BioAssay.
This is a sample that favours compounds with a hit; in the whole collection about 1.8% have one here.
iPSC survival up: enhancers of single-cell hiPSC survival, primary screen, ATPlite luminescence; survival enhancement, % at 20 µM; hit rate 0.044% among 360,000; 100% = ROCK inhibitor wells, 0% = DMSO; in the data active = survival enhancement above about 18%;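 also: cells exposed to compounds for 16 hours before the ATP read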
MT1-MMP act inh: blockers of MT1-MMP proenzyme processing, primary screen, HT1080 RFP-PRO-GFP cells, GFP/RFP fluorescence; AID 651647, 2012; Matrix metalloproteinase-14 (Homo sapiens), P50281; GFP/RFP ratio change, % at 20 µM; hit rate 0.061% among 360,000; GFP/RFP ratio fluorescence, overnight; percent of plate control window, DMSO zero;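 active = GFP/RFP ratio change of at least 30% with cell ATP level not reduced by more than half and red fluorescence within 50% of control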
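Assay system: RFP-PRO-GFP reporter HT1080 cells; read-out basis: GFP/RFP fluorescence ratio; benchmarks: DMSO wells and RFP-L50D-GFP cells; doses: 20 µM single dose, 1% DMSO; schedule: overnight cell settling, then overnight compound exposure, 37 °C, 5% CO2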
Tb MetRS inh: T. brucei MetRS inhibitors, primary screen, biochemical, luminescence | methionyl-tRNA synthetase (Trypanosoma brucei brucei) | purified T. brucei MetRS, ATP depletion, Kinase-Glo luminescence | inhibition, % at 11.9 µM | hit rate 0.4% among 360,000;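 active = inhibition above a per-plate cutoff of the control wells' mean inhibition plus 3 SD, cut at about 5.5% in these data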;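 also: 0% = DMSO wells median and 100% = median of wells with control inhibitor compound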
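Assay system: T. brucei methionyl-tRNA synthetase, purified | Medium: HEPES buffer with MgCl2, KCl, DTT, spermine, BSA, pyrophosphatase | Compound: 11.9 µM single point | Incubation: 15 min enzyme-compound preincubation, 2 h reaction, 10 min detection, 25 °C | Measured by: Kinase-Glo luciferase luminescence reporting remaining unconsumed ATP | Measure: % inhibition normalized to control-well medians | Replication: Singlicate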
PREPL inh: PREPL enzyme inhibitors, primary screen, biochemical, fluorescence polarization. AID 2751, 2010. hit rate 0.68% among 320,000. Prolyl endopeptidase-like (Homo sapiens), Q4J6C6. inhibition, % at 5.96 µM. recombinant PREPL, fluorescence polarization activity-based probe; in the data active = inhibition above about 43%;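 also: 0% = enzyme with DMSO and 100% = wells lacking enzyme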
Target sequence (Q4J6C6 whole entry, looked up): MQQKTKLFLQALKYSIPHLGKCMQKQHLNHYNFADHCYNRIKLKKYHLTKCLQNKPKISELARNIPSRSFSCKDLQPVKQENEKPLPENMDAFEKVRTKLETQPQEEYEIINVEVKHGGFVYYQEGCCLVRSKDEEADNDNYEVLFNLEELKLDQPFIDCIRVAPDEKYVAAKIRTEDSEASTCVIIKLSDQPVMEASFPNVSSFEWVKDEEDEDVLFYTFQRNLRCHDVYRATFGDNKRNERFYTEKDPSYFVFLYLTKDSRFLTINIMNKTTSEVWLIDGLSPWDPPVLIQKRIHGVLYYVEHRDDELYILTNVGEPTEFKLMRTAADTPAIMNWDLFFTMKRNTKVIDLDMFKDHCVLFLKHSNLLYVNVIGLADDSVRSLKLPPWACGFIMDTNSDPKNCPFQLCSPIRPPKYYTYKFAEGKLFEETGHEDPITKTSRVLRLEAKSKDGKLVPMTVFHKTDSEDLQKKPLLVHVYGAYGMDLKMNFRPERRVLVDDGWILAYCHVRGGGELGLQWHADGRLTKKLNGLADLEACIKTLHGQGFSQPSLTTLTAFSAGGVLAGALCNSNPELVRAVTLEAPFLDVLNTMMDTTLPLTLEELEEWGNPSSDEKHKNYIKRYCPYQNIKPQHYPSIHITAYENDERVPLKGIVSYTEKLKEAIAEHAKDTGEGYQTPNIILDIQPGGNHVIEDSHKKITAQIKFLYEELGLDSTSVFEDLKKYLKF
SKN-1 block: suppressors of acrylamide-induced Pgst-4::GFP reporter in worms, primary screen, SKN-1 inhibitor project, whole organism, uHTS, GFP/RFP fluorescence ratio, strain VP596; C. elegans VP596 Pgst-4::GFP/RFP ratio, 24 h; inhibition, % at 21.8 µM; hit rate 0.49% among 360,000; AID 624304, 2012;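 active = interference check ratio from 0.5 to 1.5 plus GFP to RFP signal ratio inhibition reaching or exceeding a fixed threshold, cut at about 30% in these data, passing the limit was not always enough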
eLon inh: inhibitors of E. coli Lon protease, primary screen, biochemical, fluorescence polarization | hit rate 0.42% among 360,000 | inhibition, % at 7.94 µM | purified E. coli Lon protease | AID 602123, 2011; in the data active = inhibition above about 13%, passing the limit was not always enough;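 also: 0% = enzyme with probe and DMSO and 100% = no enzyme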
Tb MetRS conf: T. brucei MetRS inhibitors, confirmation, biochemical, luminescence; hit rate 93% among 1,400; T. brucei MetRS enzyme, luminescence (ATP depletion); inhibition, % at 11.9 µM; shares compounds with Tb MetRS inh; AID 624412, 2012; in the data active = inhibition above about 7%
Jurkat cytotox: Jurkat T cell cytotoxicity, cytotoxicity control for T. brucei MetRS inhibitor project, luminescence, high throughput; shares compounds with Tb MetRS inh; Jurkat cells viability, ATP luminescence; inhibition, % at 8.3 µM; hit rate 12% among 1,400; in the data active = inhibition above about 15%;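 also: 0% = vehicle and 100% = reference inhibitor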
TbMetRS FP orth: T. brucei MetRS inhibitors, orthogonal assay for T. brucei MetRS inhibitor project, biochemical, fluorescence polarization | inhibition, % at 11.9 µM | AID 651607, 2012 | purified T. brucei MetRS | shares compounds with Tb MetRS inh | hit rate 44% among 1,400; in the data active = inhibition above about 17%;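 also: 0% = vehicle wells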
The depositor's hits bear a star; . = no result given.

SMILES | iPSC survival up | MT1-MMP act inh | Tb MetRS inh | PREPL inh | SKN-1 block | eLon inh | Tb MetRS conf | Jurkat cytotox | TbMetRS FP orth
O=C(CSc1nc2ccccc2c(=O)n1-c1ccc(F)cc1F)NC1CCS(=O)(=O)C1 (centres undefined) | 0.3 | 1.1 | -0.1 | . | -1.7 | 3.5 | . | . | .
S=c1[nH]nc(CCc2nc3ccccc3[nH]2)n1-c1cccc(Cl)c1 | 0.1 | -0.4 | 7.7* | -6.0 | 9.8 | 3.2 | 14.1* | -6.5 | 0.8
COc1ccc(S(=O)(=O)N2CCC(C(=O)Nc3ccccc3C)CC2)c2cccnc12 | 0.7 | 1.1 | 0.3 | 11.8 | 9.3 | 4.2 | . | . | .
CCCSC1=N/C(=C\c2ccc([N+](=O)[O-])o2)C(=O)S1 | 0.5 | -2.1 | 0.2 | . | 8.2 | 6.8 | . | . | .
S=C(NCc1cccs1)Nc1cc(Cl)cc(Cl)c1 | -0.6 | -0.9 | 23.5* | -10.9 | -1.8 | 4.9 | 30.8* | 3.9 | 19.8*
Cc1ccc(S(=O)(=O)/C(C#N)=C/c2c[nH]c3ccccc23)cc1 | 0.6 | 1.0 | 19.1* | 10.7 | 6.5 | -3.6 | 39.8* | -1.0 | 23.5*
Cc1[nH]c2ccc(F)cc2c(=O)c1SC(F)(F)C(F)C(F)(F)F (centres undefined) | -2.5 | 1.4 | 13.0* | 0.2 | 15.7 | -4.1 | 19.8* | 1.9 | 7.3
Cc1[nH]c(=O)[nH]c(=O)c1CSc1nnc(CCCCCNC(=O)OC(C)(C)C)o1 | 4.2 | 4.7 | -0.2 | -3.2 | -9.1 | -6.2 | . | . | .
Nc1c(C(=O)O)ccc2c1C(=O)c1ccccc1C2=O | 2.5 | 31.1 | -1.0 | -5.7 | 61.4 | -5.2 | . | . | .
CCOc1ccc(CN2CCN(Cc3cc4ccccc4[nH]3)CC2CCO)cc1 (centres undefined) | -2.6 | -4.0 | 14.1* | . | 6.9 | -23.5 | 25.8* | 5.3 | 12.6
CCCOc1ccc(F)cc1-c1cc(C(=O)NC(C)C)[nH]n1 | 5.8 | 4.2 | -0.5 | . | 23.8 | 3.7 | . | . | .
Cc1ccc(NC(=O)CCC(=O)N/N=C/c2cccs2)cc1C | 0.5 | 1.4 | 0.8 | 1.8 | 6.4 | 6.2 | . | . | .
COc1cc(/C=C(\C#N)c2nc3ccccc3[nH]2)ccc1Oc1ccc([N+](=O)[O-])cn1 | -0.5 | -52.2 | 21.1* | 33.8 | 6.9 | -26.8 | 63.0* | 24.3* | 36.7*
Cc1cc(Cl)ccc1OCCCC(=O)NCCCn1ccnc1 | 0.2 | 1.6 | 2.8 | 14.8 | -2.2 | 7.3 | . | . | .
CC(=O)c1c(C)[nH]c(C(=O)CSc2nnc(-c3ccco3)n2Cc2ccccc2)c1C | -0.1 | 3.3 | -0.6 | -1.7 | -2.6 | 0.6 | . | . | .
O=C(Cn1cc(C(=O)C(=O)N2CCOCC2)c2ccccc21)Nc1cccc(C(F)(F)F)c1 | 0.1 | 4.0 | 90.2* | . | 9.6 | -6.1 | 97.0* | 3.4 | 95.0*
O=[N+]([O-])c1ccc(NC(=S)NCCc2ccc(Cl)cc2)cc1 | -6.1 | -23.6 | 6.9* | 11.0 | 4.9 | 5.4 | 13.1* | 35.9* | 47.3*
CCOC(=O)c1c(C)n(C)c2c(C)cc(O)c(OC(C)=O)c12 | -2.6 | -3.3 | -1.2 | 19.9 | -0.6 | 2.8 | . | . | .
Cc1cccc(-c2nc(-c3ccncc3)no2)c1 | -0.6 | -0.3 | -1.2 | 6.9 | 31.3 | -4.0 | . | . | .
O=C(CCC(=O)Nc1cccc([N+](=O)[O-])c1)N/N=C/c1cccs1 | 3.4 | 2.5 | 44.4* | . | -9.6 | 14.9 | 69.3* | 6.7 | 47.9*
OC(COc1ccc(Cl)cc1Cl)Cn1ccnc1 (centres undefined) | -0.6 | -1.2 | 6.0* | -4.0 | 23.8 | -12.8 | 14.3* | -0.7 | 3.7
OC(c1ccccn1)C(O)c1ccccn1 (centres undefined) | -0.9 | -0.1 | -0.3 | . | 10.2 | 3.8 | . | . | .
